Assay results reported in ChEMBL document CHEMBL3286095, “Synthesis and antiparasitic activity of new bis-arylimidamides: DB766 analogs modified in the terminal groups” (Eur J Med Chem, 2014).
pIC50: −log10 of the molar value.

Key:
[1] = test system: Trypanosoma brucei rhodesiense; experiment: Antiparasitic activity against Trypanosoma brucei rhodesiense STIB900 trypomastigotes after 3 days by Alamar blue assay; type: functional, organism-based; details: STIB900, 72 h
Outline: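 Axenic trypomastigote bloodstream forms, strain STIB900, exposed to serial drug dilutions for 3 days at 37°C. Viability read by Alamar blue.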

[2] = Selectivity index, ratio of IC50 for rat L6 cells to IC50 for Trypanosoma brucei rhodesiense STIB900 trypomastigotes; type: toxicity, cell-based; details: read-out: Ratio IC50
Outline: (§1)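 SI is the IC50 in cultured L6 rat myoblasts (3-day drug exposure, Alamar blue viability) divided by the parasite IC50. Parasite assays used serial dilutions at 37°C. T. cruzi: intracellular, 4 days, β-galactosidase read-out with CPRG. T. b. rhodesiense: axenic, 3 days, Alamar blue. P. falciparum: 3 days, hypoxanthine incorporation. L. amazonensis: intracellular.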

Plasmodium falciparum [3] = experiment: Antiparasitic activity against chloroquine-resistant Plasmodium falciparum K1 after 3 days by [3H]-hypoxanthine incorporation assay; type: functional, organism-based
Outline: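 Erythrocytic-stage parasites exposed to serial drug dilutions at 37°C for 3 days; viability read by tritium-labelled hypoxanthine incorporation.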

[4] = Selectivity index, ratio of IC50 for rat L6 cells to IC50 for chloroquine-resistant Plasmodium falciparum K1; type: toxicity, cell-based; details: read-out: Ratio IC50; outline: as §1
L6 = experiment: Cytotoxicity against rat L6 cells after 3 days by Alamar blue assay; type: cell-based; details: L6, 72 h
Outline: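 L6 rat myoblast cells cultured with compound for 3 days. Viability measured by Alamar blue.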

Trypanosoma cruzi [5] = experiment: Antiparasitic activity against Trypanosoma cruzi Tulahen LacZ/C4 amastigotes after 4 days by beta-galactosidase reporter gene assay; type: functional, organism-based; details: Tulahen LacZ/C4, 96 h
Outline: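 Intracellular amastigotes of strain Tulahen LacZ/C4 given serial drug dilutions for 4 days at 37°C. The endpoint is the β-galactosidase reporter, read as a colour change after adding CPRG substrate.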

[6] = Selectivity index, ratio of IC50 for rat L6 cells to IC50 for Leishmania amazonensis; type: toxicity, cell-based; details: read-out: Ratio IC50; outline: as §1
[7] = Selectivity index, ratio of IC50 for rat L6 cells to IC50 for Trypanosoma cruzi Tulahen LacZ/C4 amastigotes; type: toxicity, cell-based; details: read-out: Ratio IC50; outline: as §1
Leishmania amazonensis = experiment: Antiparasitic activity against Leishmania amazonensis infected in CD-1 mouse macrophages after 72 hrs by spectrophotometric analysis; type: functional, organism-based
Trypanosoma cruzi [8] = experiment: Ratio of benznidazole IC50 to compound IC50 for Trypanosoma cruzi Tulahen LacZ/C4 amastigotes; type: functional
Plasmodium falciparum [9] = experiment: Ratio of pentamidine IC50 to compound IC50 for chloroquine-resistant Plasmodium falciparum K1; type: functional

Row | SMILES | pIC50 [1] | selectivity ratio [2] | pIC50 (Plasmodium falciparum [3]) | selectivity ratio [4] | pIC50 (L6) | pIC50 (Trypanosoma cruzi [5]) | selectivity ratio [6] | selectivity ratio [7] | pIC50 (Leishmania amazonensis) | Ratio IC50 (Trypanosoma cruzi [8]) | Ratio IC50 (Plasmodium falciparum [9])
1 | CC(C)Oc1cc(NC(=N)c2ccc(Br)s2)ccc1-c1ccc(-c2ccc(NC(=N)c3ccc(Br)s3)cc2OC(C)C)o1 | 4.77 | > 6.47 | 6.04 | > 120 | < 3.96 | < 3.96 |  |  |  |  | 
2 | CC(C)Oc1cc(NC(=N)c2ncc[nH]2)ccc1-c1ccc(-c2ccc(NC(=N)c3ncc[nH]3)cc2OC(C)C)o1 | 7.22 | 26.7 | 7.82 | 107 | 5.80 | 6.22 | 4.32 | 2.67 |  |  | 
3 | O=C(Cn1ccnc1[N+](=O)[O-])NCc1ccccc1 [BENZNIDAZOLE] |  |  |  |  | < 3.82 | 5.73 |  | > 80 |  |  | 
4 | CC(C)Oc1cc(NC(=N)c2cccnn2)ccc1-c1ccc(-c2ccc(NC(=N)c3cccnn3)cc2OC(C)C)o1 | 5.77 | 1.06 | 6.24 | 3.09 | 5.74 | 5.82 | 1.64 | 1.2 |  |  | 
5 | Cc1nc(C(=N)Nc2ccc(-c3ccc(-c4ccc(NC(=N)c5csc(C)n5)cc4OC(C)C)o3)c(OC(C)C)c2)cs1 | 6.13 | 6.36 | 7.06 | 54 | 5.33 | 5.64 | 27.6 | 2.04 |  |  | 
6 | CC(C)Oc1cc(NC(=N)c2ccn(C)n2)ccc1-c1ccc(-c2ccc(NC(=N)c3ccn(C)n3)cc2OC(C)C)o1 | 6.36 | 3.21 | 7.15 | 20 | 5.85 | 5.21 | 1.89 | 0.23 |  |  | 
7 | CC(C)Oc1cc(NC(=N)c2ccccn2)ccc1-c1ccc(-c2ccc(NC(=N)c3ccccn3)cc2OC(C)C)o1 | 6.92 | 25 | 6.83 | 20.1 |  | 7.00 | 34.5 | 30 |  |  | 
8 | CNc1nc(C(=N)Nc2ccc(-c3ccc(-c4ccc(NC(=N)c5csc(NC)n5)cc4OC(C)C)o3)c(OC(C)C)c2)cs1 | 7.04 | 8.69 | 7.51 | 25.8 | 6.10 | 5.64 | 2.67 | 0.35 |  |  | 
9 | Cc1csc(C(=N)Nc2ccc(-c3ccc(-c4ccc(NC(=N)c5nc(C)cs5)cc4OC(C)C)o3)c(OC(C)C)c2)n1 | 4.10 | > 1.55 | 6.00 | > 122 | < 3.91 | < 3.91 | > 12.2 |  | < 5.00 |  | 
10 | CC(C)Oc1cc(NC(=N)c2ncccn2)ccc1-c1ccc(-c2ccc(NC(=N)c3ncccn3)cc2OC(C)C)o1.Cl | 7.49 | 181 | 8.07 | 682 | 5.24 | 6.70 | 8.29 | 29 |  | 9 | 5
11 | CC(C)Oc1cc(NC(=N)c2cc(Br)cs2)ccc1-c1ccc(-c2ccc(NC(=N)c3cc(Br)cs3)cc2OC(C)C)o1 | 4.36 | > 2.46 | 6.00 | > 109 | < 3.97 | < 3.97 |  |  |  |  | 
12 | CC(C)Oc1cc(NC(=N)c2cn(C)cn2)ccc1-c1ccc(-c2ccc(NC(=N)c3cn(C)cn3)cc2OC(C)C)o1 | 6.97 | 74.1 | 7.27 | 148 | 5.10 | 4.74 | 1.6 | 0.44 |  |  | 
13 | CC(C)Oc1cc(NC(=N)c2ccc[nH]2)ccc1-c1ccc(-c2ccc(NC(=N)c3ccc[nH]3)cc2OC(C)C)o1 | 6.94 | 8.69 | 7.60 | 40 | 6.00 | 5.39 | 1.11 | 0.24 |  |  | 
14 | CC(C)Oc1cc(NC(=N)c2cnccn2)ccc1-c1ccc(-c2ccc(NC(=N)c3cnccn3)cc2OC(C)C)o1 | 5.09 | > 16 | 6.26 | > 234 | < 3.89 | 4.80 | 34.8 | > 8.1 |  |  | 
15 | CC(=O)N(C)c1nc(C(=N)Nc2ccc(-c3ccc(-c4ccc(NC(=N)c5csc(N(C)C(C)=O)n5)cc4OC(C)C)o3)c(OC(C)C)c2)cs1 | 7.11 | 10.3 | 7.46 | 22.6 | 6.10 | 5.51 | 0.99 | 0.26 |  |  | 
16 | CC(C)Oc1cc(NC(=N)c2csc(N)n2)ccc1-c1ccc(-c2ccc(NC(=N)c3csc(N)n3)cc2OC(C)C)o1 | 6.45 | 10.4 | 7.41 | 94.9 | 5.43 | 5.25 | 2.18 | 0.66 |  |  | 
17 | CC(=O)Nc1nc(C(=N)Nc2ccc(-c3ccc(-c4ccc(NC(=N)c5csc(NC(C)=O)n5)cc4OC(C)C)o3)c(OC(C)C)c2)cs1.Cl | 7.92 | 50 | 8.05 | 66.7 | 6.22 | 5.80 | 2.73 | 0.38 |  |  | 5
